Measured values of several laboratories.
Lines come from different studies, so protocols differ.
MET Y1235D: Hepatocyte growth factor receptor (MET, Homo sapiens, UniProt P08581, Y1235D)
MET M1250T: Hepatocyte growth factor receptor (MET, Homo sapiens, UniProt P08581, M1250T)
MET: Hepatocyte growth factor receptor (MET, Homo sapiens, UniProt P08581)

N#CC1(c2ccccn2)CCN(Cc2cc(C(=O)O)c(=O)n3ccccc23)CC1 — remaining binding (MET Y1235D; cell-free assay, competition with immobilised ligand; 1 µM): 99%
Cn1cc(-c2cccc(N3CCc4c(sc5c4CC(C)(C)C5)C3=O)c2CO)cc(Nc2ccncn2)c1=O — inhibition (MET M1250T; enzyme activity, inhibitor; 1 µM): 5%
Cc1nn(C)cc1-c1nc2c(N3CCN(Cc4ccc(Cl)cc4)CC3)c(Cl)cnc2[nH]1 — remaining binding (MET; binding, competition with immobilised ligand; 1 µM): 83%
Cn1cc(-c2cc(F)cc(N3CCn4c(cc5c4CCCC5)C3=O)c2CO)cc(Nc2ccc(N3CCN(C4COC4)CC3)cn2)c1=O — inhibition (MET; enzyme activity, inhibitor; 0.1 µM): 15%
Nc1ncc(-c2nc(N3CCOCC3)nc(N3CCOCC3)n2)c(C(F)F)n1 — remaining binding (MET Y1235D; cell-free assay, competition with immobilised ligand; 10 µM): 92%
Cn1cncc1[C@](O)(COc1ccc(C#N)cc1-c1ccc(OC(F)(F)F)cc1)c1ccc(C#N)cc1 — remaining binding (MET M1250T; cell-free assay, competition with immobilised ligand; 1 µM): 100%
CC(C)(C)c1cc(C=C(C#N)C#N)cc(Br)c1O — remaining activity (MET; enzyme activity, inhibitor; 0.5 µM): 111%
C#Cc1n[nH]c2c(-c3cn(C(C)c4ccccn4)c(=O)[nH]c3=O)cc(F)cc12 (stereo not shown) — inhibition (Hepatocyte growth factor receptor (MET, Homo sapiens, UniProt P08581, D1228H); enzyme activity, inhibitor; 1 µM): 100%
O=c1[nH]c2ccccc2n1C1CCN(Cc2ccc(-c3[nH]c4cc5ncnc5cc4nc3-c3ccccc3)cc2)CC1 — remaining signal (MET; cell-free assay; 0.5 µM): 102%
COc1ncccc1-c1cnn2ccc(N3CCN(C(=O)OC(C)C)CC3)nc12 — remaining binding (MET; binding, competition with immobilised ligand; 1 µM): 88%
